Assay [1] concerns the target Serine/threonine-protein kinase PLK1 (Homo sapiens, UniProt P53350). Briefly: Inhibition of PLK1 (unknown origin). In short, it runs like this:
(§1)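 Biochemical (cell-free) assay within a panel of 24 protein kinases. Results reported as IC50 values. Procedure as described in earlier work.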

The target in assay [2] is Casein kinase II subunit alpha (Homo sapiens, UniProt P68400). Briefly: Inhibition of CK2-alpha1 (unknown origin). In short, it runs like this:
as §1

Assay [3] addresses Cyclin-dependent kinase 2/cyclin A (Homo sapiens, UniProt P24941). Briefly: Inhibition of CDK2/cyclin-A (unknown origin). It is filed as protein-complex assay. In short, it runs like this: as §1
In assay [4] the target is RAC-alpha serine/threonine-protein kinase (Homo sapiens, UniProt P31749). Briefly: Inhibition of AKT1 (unknown origin). The procedure, abridged:
as §1

Assay [5] deals with T1, Receptor-type tyrosine-protein kinase FLT3 (Homo sapiens, UniProt P36888).
T1 sequence (P36888 whole entry): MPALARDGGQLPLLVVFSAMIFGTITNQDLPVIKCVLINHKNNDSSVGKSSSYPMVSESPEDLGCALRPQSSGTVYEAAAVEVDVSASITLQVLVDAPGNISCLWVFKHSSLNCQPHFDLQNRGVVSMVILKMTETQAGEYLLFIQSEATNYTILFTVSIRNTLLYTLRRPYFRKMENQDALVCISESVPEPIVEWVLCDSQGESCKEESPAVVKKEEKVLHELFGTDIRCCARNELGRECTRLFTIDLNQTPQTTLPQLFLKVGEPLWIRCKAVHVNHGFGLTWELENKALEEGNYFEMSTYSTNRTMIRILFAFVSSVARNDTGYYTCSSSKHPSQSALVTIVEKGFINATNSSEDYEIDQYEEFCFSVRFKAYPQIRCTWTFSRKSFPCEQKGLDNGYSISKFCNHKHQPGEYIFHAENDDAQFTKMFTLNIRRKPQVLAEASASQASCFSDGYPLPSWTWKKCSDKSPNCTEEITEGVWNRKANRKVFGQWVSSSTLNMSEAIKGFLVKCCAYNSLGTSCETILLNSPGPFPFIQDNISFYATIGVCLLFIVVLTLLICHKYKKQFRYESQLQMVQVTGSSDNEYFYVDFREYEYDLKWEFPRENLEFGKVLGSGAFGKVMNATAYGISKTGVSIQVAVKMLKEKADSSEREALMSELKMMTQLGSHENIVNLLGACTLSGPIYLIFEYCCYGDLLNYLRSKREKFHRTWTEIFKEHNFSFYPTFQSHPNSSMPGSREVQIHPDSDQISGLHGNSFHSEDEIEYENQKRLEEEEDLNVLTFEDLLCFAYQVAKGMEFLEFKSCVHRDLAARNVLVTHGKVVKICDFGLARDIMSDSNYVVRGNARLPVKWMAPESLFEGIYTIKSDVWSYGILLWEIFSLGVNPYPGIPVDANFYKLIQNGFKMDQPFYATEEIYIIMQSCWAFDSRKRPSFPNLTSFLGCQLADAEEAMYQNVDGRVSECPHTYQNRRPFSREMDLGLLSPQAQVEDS
Briefly: Inhibition of FLT3 (unknown origin). The procedure, abridged: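 Biochemical (cell-free) assay using a panel of 24 protein kinases. The read-out was the IC50.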

For assay [6], the target named is Platelet-derived growth factor receptor beta (Homo sapiens, UniProt P09619). Briefly: Inhibition of PDGFR-beta (unknown origin).
A further assay has as its target Ephrin type-B receptor 4 (Homo sapiens, UniProt P54760). Briefly: Inhibition of EPHB4 (unknown origin). The procedure, abridged: as §1

Three compounds from ChEMBL document CHEMBL2331160, “Trimeric hemibastadin congener from the marine sponge Ianthella basta” (J Nat Prod, 2013) can be followed below.

The IC50 is the midpoint of a concentration-inhibition curve.

Sequence of Ephrin type-B receptor 4 (P54760 whole entry): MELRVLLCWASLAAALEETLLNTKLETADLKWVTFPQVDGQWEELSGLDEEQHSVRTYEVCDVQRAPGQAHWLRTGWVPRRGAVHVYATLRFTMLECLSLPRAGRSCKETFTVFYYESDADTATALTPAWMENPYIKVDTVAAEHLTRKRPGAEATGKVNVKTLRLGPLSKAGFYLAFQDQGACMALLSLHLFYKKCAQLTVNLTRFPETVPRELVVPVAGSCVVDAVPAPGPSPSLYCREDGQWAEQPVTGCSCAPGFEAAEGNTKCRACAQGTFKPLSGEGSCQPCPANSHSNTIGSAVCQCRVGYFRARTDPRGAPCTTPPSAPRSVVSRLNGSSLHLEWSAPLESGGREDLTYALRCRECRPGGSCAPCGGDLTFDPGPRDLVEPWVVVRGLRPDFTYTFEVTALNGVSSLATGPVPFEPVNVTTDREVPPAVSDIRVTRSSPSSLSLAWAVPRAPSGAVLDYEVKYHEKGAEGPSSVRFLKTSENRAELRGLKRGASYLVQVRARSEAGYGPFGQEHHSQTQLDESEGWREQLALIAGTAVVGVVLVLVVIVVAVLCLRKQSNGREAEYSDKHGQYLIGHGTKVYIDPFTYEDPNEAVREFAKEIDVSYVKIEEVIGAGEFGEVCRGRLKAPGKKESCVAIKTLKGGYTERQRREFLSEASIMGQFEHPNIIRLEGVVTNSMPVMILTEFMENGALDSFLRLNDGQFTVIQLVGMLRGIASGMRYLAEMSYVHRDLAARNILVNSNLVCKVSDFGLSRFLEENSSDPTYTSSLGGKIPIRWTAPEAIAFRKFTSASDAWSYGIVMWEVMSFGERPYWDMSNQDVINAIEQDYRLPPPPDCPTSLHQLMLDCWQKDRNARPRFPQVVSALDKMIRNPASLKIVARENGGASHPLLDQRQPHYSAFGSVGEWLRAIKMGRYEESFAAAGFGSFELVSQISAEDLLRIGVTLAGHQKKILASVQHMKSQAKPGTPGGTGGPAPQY
Sequence of Platelet-derived growth factor receptor beta (P09619 whole entry): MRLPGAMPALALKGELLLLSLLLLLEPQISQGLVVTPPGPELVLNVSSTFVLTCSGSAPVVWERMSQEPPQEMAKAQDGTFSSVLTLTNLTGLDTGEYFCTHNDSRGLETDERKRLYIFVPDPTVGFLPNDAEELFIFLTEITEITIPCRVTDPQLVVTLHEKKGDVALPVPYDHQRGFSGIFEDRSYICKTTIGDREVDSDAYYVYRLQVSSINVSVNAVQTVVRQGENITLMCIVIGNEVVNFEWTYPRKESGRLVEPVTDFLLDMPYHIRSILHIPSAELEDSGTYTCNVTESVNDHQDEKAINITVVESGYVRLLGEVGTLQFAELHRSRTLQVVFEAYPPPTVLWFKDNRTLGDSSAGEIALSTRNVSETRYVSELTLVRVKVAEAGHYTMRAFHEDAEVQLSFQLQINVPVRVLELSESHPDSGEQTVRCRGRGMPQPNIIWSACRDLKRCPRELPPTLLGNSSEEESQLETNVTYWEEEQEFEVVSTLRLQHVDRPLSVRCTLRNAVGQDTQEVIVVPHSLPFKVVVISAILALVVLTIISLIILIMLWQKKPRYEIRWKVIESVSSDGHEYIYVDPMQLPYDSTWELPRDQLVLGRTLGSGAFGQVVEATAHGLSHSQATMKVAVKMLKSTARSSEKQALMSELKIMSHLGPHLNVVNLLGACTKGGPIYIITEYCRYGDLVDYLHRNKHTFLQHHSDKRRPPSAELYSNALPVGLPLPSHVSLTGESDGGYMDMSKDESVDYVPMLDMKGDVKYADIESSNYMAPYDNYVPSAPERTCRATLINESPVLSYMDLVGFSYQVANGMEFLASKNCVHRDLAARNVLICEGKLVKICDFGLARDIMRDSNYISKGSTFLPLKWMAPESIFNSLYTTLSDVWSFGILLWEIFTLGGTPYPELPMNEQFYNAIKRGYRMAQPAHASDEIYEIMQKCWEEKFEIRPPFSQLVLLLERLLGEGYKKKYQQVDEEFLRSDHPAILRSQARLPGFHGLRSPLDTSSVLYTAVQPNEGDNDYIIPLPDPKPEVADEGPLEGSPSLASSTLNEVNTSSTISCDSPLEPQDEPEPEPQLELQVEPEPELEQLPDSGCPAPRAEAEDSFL
Sequence of Serine/threonine-protein kinase PLK1 (P53350 whole entry): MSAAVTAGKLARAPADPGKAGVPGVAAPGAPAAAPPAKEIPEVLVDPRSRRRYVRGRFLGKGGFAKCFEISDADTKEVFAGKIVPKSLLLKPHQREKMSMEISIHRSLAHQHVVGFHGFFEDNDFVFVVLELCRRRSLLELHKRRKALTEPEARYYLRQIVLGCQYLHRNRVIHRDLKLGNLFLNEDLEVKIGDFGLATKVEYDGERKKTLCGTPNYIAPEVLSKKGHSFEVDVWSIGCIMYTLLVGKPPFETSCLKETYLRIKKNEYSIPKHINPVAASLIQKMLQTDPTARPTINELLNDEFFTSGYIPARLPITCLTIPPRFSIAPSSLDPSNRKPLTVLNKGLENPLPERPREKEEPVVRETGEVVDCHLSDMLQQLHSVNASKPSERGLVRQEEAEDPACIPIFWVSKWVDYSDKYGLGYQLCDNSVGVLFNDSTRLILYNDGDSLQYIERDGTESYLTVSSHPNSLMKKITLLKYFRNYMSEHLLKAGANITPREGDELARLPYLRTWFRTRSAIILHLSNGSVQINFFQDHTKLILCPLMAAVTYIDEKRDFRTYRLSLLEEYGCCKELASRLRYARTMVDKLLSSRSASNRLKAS
Sequence of Casein kinase II subunit alpha (P68400 whole entry): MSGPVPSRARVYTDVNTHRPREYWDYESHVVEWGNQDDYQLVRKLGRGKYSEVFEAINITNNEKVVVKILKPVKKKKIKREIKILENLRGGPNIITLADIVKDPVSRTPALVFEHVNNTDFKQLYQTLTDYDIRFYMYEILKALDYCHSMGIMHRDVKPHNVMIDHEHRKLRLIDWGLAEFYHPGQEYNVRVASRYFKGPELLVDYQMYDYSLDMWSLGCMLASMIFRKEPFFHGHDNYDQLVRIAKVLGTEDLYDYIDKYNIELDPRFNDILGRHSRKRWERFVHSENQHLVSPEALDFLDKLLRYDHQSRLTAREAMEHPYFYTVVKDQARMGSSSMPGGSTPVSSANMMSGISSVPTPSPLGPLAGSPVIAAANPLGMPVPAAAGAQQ
Sequence of RAC-alpha serine/threonine-protein kinase (P31749 whole entry): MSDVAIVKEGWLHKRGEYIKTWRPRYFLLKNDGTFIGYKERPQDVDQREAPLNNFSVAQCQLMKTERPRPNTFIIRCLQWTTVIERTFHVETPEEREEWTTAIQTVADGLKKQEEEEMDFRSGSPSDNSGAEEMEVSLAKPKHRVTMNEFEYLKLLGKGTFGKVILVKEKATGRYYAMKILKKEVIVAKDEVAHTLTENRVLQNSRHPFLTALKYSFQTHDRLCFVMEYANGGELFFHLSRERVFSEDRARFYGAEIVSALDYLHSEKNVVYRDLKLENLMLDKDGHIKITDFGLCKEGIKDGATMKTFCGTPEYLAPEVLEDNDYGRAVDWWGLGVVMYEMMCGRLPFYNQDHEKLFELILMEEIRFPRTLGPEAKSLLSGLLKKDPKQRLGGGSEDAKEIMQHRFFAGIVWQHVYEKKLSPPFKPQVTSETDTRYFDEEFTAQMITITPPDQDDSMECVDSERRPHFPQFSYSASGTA

As for `O=C(NCCc1ccc(O)c(Br)c1)/C(Cc1cc(Br)c(O)c(-c2cc(C/C(=N/O)C(=O)NCCc3ccc(O)c(Br)c3)cc(Br)c2O)c1)=N\O` [BASTADIN 3], the IC50 is 3.9 µM in assay [1]; 4.1 µM in assay [2]; 1.6 µM in assay [3]; 1.9 µM in assay [4]; 2.4 µM in assay [5].
Turning to `O=C1N/C=C/c2ccc(c(Br)c2)Oc2cc(cc(Br)c2O)CCNC(=O)/C(=N/O)Cc2ccc(c(Br)c2)Oc2cc(cc(Br)c2O)C/C1=N\O` [BASTADIN 7], the IC50 in assay [6] is 10.2 µM; against Ephrin type-B receptor 4 it was 7.7 µM; in assay [5] it was 2.9 µM.
`O=C(NCCc1ccc(O)c(Br)c1)/C(Cc1cc(Br)c(O)c(Oc2ccc(CCNC(=O)/C(Cc3cc(Br)c(O)c(-c4cc(C/C(=N\O)C(=O)NCCc5ccc(O)c(Br)c5)cc(Br)c4O)c3)=N/O)cc2Br)c1)=N/O` [SESQUIBASTADIN 1]: the IC50 in assay [6] came to 4 µM; in assay [1] it was 6.4 µM; against Ephrin type-B receptor 4, 3.4 µM; in assay [3], 6.5 µM; in assay [5] it was 1.4 µM.
